697 NFkB inh – inhibitors of PMA/ionomycin-induced NF-kB reporter, 697 cells, primary screen, B-cell NF-kB inhibitor project, cell-based, luminescence, uHTS | AID 435022, 2010 | hit rate 0.33% among 330,000 | 697 B-cell NF-kB luciferase reporter, 16 h | inhibition, % at 4 µM; in the data active = inhibition above about 35%
Jurkat NFkB inh – inhibitors of induced NF-kB luciferase reporter, primary screen, TCR NF-kB activation inhibitor project, cell-based, luminescence, uHTS; Jurkat, PMA/ionomycin-induced NF-kB luciferase reporter; inhibition, % at 4 µM; hit rate 0.53% among 330,000; in the data active = inhibition above about 50%
HSF1 inhib – HSF1 inhibitors in luciferase reporter cells, primary screen, cell-based, NIH3T3, luminescence; NIH3T3-HGL HSE-luciferase, MG132-induced, luminescence 8 h; hits give low values; activity change, negative = inhibition, % at 7.5 µM (by protocol); hit rate 0.77% among 300,000;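 active = more than half of replicate wells show activity change below -50%, luminescence cut by over half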;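 note: luciferase reports HSF-1 transcriptional activity via heat shock element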
HSF-1 act – HSF-1 activators, primary screen, NIH3T3-HGL cells, MG132 stress, luminescence, single point. NIH3T3-HGL HSF-1 luciferase reporter, 8 h; 100% = twice DMSO control signal. activation, % at 9 µM. hit rate 1.7% among 300,000. AID 504408, 2011;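 active = mean replicate activation of at least 50% with a set share of replicates each reaching 50%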
GPR7 antagonist – GPR7 receptor antagonists, primary screen, cell-based, fluorescence, single concentration; Neuropeptides B/W receptor type 1 (Homo sapiens), P48145; inhibition, % at 4.4 µM; hit rate 1.1% among 290,000; AID 1861, 2009; GPR7-expressing cells, fluorescence antagonist assay; in the data active = inhibition above about 16%, passing the limit was not always enough;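 note: cells stimulated with the agonist NPW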
Target sequence (P48145 whole entry, looked up): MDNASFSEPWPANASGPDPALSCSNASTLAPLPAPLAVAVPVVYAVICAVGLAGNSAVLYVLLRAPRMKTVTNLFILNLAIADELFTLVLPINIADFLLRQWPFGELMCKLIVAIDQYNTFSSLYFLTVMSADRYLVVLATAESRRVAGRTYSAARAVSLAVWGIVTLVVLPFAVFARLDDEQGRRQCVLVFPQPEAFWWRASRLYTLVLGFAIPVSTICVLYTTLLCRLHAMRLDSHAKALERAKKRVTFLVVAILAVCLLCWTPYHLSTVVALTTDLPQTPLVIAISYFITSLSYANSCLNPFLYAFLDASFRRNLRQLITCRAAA
T cruzi inh – inhibitors of intracellular T. cruzi growth, primary screen, luminescence, NIH3T3 host cells; T. cruzi beta-gal in NIH3T3, 90 h; inhibition, % (no concentration beside the values); hit rate 1.4% among 300,000; AID 1885, 2009;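 active = mean inhibition across valid replicates above about 55%, limit read from the data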;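 note: signal also drops with host cell toxicity which is not excluded here; higher percent means less beta-gal luminescence so fewer parasites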
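System: Mouse NIH/3T3 fibroblasts infected with β-gal-expressing T. cruzi Tulahuen C4 | Quantity: NIH/3T3 cells, 5,000 per well | Reagent: 5000 reporter trypomastigotes per well | Dosing: Compound pinned at 50 nL/well, DMSO | Schedule: 3 h host attachment, then at least 90 h co-culture | Detection: GalScreen luminescence, 60 min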
Jurkat NFkB conf – PMA/ionomycin-induced NF-kB reporter inhibitors, Jurkat retest, confirmation, T-cell NF-kB inhibitor project, cell-based, luminescence, single concentration | hit rate 27% among 2,700 | Jurkat NF-kB luciferase, 16 h | inhibition, % at 4 µM | shares compounds with Jurkat NFkB inh;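 active = inhibition reaching about 45% at 4 µM in either replicate, limit read from the data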
Hits are given with their value; 0 = inactive; - = no result shown. Hits are enriched below; roughly 4.8% of the tested compounds scored in any of these assays.

SMILES | 697 NFkB inh | Jurkat NFkB inh | HSF1 inhib | HSF-1 act | GPR7 antagonist | T cruzi inh | Jurkat NFkB conf
Cc1ccc(S(=O)(=O)N(CC(=O)Nc2cccc([N+](=O)[O-])c2)C2CCCCC2)cc1 | 0 | 0 | 0 | 0 | 0 | 0 | -
c1ccc2c(Nc3nc(N4CCOCC4)c4ccccc4n3)cccc2c1 | 0 | 0 | 0 | 0 | 0 | 0 | -
COC(=O)c1cc(C(=O)NCCN2C(=O)S/C(=C\c3cccs3)C2=O)cc([N+](=O)[O-])c1 | 0 | 0 | 0 | 0 | 0 | 0 | -
CCN(CC)S(=O)(=O)c1ccc(C(=O)OCC(=O)N2CCOCC2)cc1 | 0 | 0 | 0 | 0 | 0 | 0 | -
O=C(Nc1ccc(F)cc1)c1cc(-c2ccccn2)nc2c(Cl)cccc12 | 0 | 0 | 0 | 0 | 0 | 0 | -
O=c1c2ccccc2oc2ccc(C#CC3(O)CCCCC3)cc12 | 0 | 0 | -86.1 | 0 | - | 0 | 0
COC(=O)c1cnc(Oc2ccc(NC(=O)NC(=O)c3c(OC)cccc3OC)cc2)cc1C(F)(F)F | 0 | 66 | 0 | 0 | 0 | 0 | 60
COc1ccc(CC(=O)NCC2CCCN(Cc3ccc(F)c(OC)c3)C2)cc1 (stereo not given) | 0 | 0 | 0 | 0 | 0 | 0 | -
COc1cc(C(=O)Nc2ccc3c(c2)Cc2ccccc2-3)cc(OC)c1OC | 0 | 54 | 0 | 0 | 0 | 0 | 0
C=CCNC(=O)c1cc(-c2ccc(Br)cc2)on1 | 0 | 0 | 0 | 0 | 0 | 0 | 0
CC(=O)c1cccc(NC(=S)NC(=O)c2ccc(Br)cc2)c1 | 0 | 91.3 | 0 | 0 | 0 | 0 | 0
CC1(C)Oc2cc(N)c([N+](=O)[O-])cc2O1 | 0 | 0 | 0 | 0 | 0 | 0 | -
Nc1ncn([C@@H]2O[C@H](CO)[C@@H](O)[C@H]2O)c(=O)n1 | 0 | 80 | 0 | 0 | - | 0 | 85
Cc1c(CCOC(=O)c2ccccc2)sc[n+]1Cc1ccccc1 | 0 | 0 | 0 | 0 | 0 | 0 | -
Cc1ccc(S(=O)(=O)Nc2cccc3ncccc23)s1 | 0 | 83 | 0 | 108 | 0 | 0 | 0
Cc1ccc(N(Cc2cc3ccccc3[nH]c2=O)S(=O)(=O)c2ccccc2)cc1 | 0 | 85 | 0 | 0 | 0 | 0 | 0
O=C(NCc1ccccc1Cl)c1cccc2c1C(=O)c1ccc(-c3ccc(OC(F)(F)F)cc3)cc1S2(=O)=O | 0 | 0 | - | - | - | - | -
O=C(Nc1nc2ccccc2[nH]1)c1cccc(Br)c1 | 0 | 0 | 0 | 0 | 0 | 0 | 0
O=C(N/N=C/c1c[nH]c2ccccc12)C1COc2ccccc2O1 (stereo not given) | 0 | 53 | 0 | 0 | 0 | 0 | 0
CCOc1ccccc1NC(=O)c1cccc(NC(=O)c2ccco2)c1 | 0 | 57 | 0 | 0 | 0 | 0 | 0
Cc1cc2cc(CNC(=S)NCc3ccccc3)ccc2n1C | 0 | 0 | 0 | 0 | 0 | 0 | -
O=C(CCl)N(Cc1cc(=O)[nH]c2ccccc12)c1ccccc1 | 0 | 0 | 0 | 0 | 0 | 0 | -
CN(C)c1ccc(/C=N/n2ncc3ccccc32)cc1 | 0 | 0 | 0 | 0 | 0 | 0 | 0
O=C(CC(Nc1ccccc1)C(=O)O)c1ccccc1 (stereo not given) | 0 | 0 | 0 | 0 | - | 0 | -
C/C(N)=C(/C#N)C(=O)CSc1nnc(-c2ccccc2Br)o1 | 0 | 0 | 0 | 115 | 0 | 0 | 0
SMILES | 697 NFkB inh | Jurkat NFkB inh | HSF1 inhib | HSF-1 act | GPR7 antagonist | T cruzi inh | Jurkat NFkB conf
COc1ccc(-n2nc3cc(C)c(N)c(Br)c3n2)cc1 | 0 | 0 | 0 | 0 | 0 | 0 | 0
O=c1c2ccccc2nc2sc(Nc3ccc(F)cc3)nn12 | 0 | 0 | - | - | - | - | 0
O=C(NC1CCN(Cc2ccccc2)CC1)c1ccc(S(=O)(=O)NCc2ccco2)cc1 | 0 | 51 | 0 | 0 | 0 | 73 | 0
CC(=O)Nc1ccc(S(=O)(=O)N2c3ccc(F)cc3CCC2C)cc1 (stereo not given) | 0 | 57 | 0 | 0 | - | 0 | 0
CC1=C(C)/C(=N\OS(=O)(=O)c2ccccc2)C=CC1=O | 0 | 55 | 0 | 0 | 58 | 55 | 0
O=[N+]([O-])c1ccc(Nc2ccccc2)c2nonc12 | 0 | 0 | 0 | 0 | 0 | 0 | -
N#C/C(=C\c1ccccc1[N+](=O)[O-])C(=O)NCc1ccccc1 | 0 | 0 | 0 | 0 | 0 | 0 | -
O=C(O)/C=C/c1cn(-c2ccccc2)nc1-c1cc2ccccc2oc1=O | 0 | 0 | 0 | 0 | 0 | 0 | 0
CC1CCN(C(=O)CN2C(=O)NC(C)(c3ccc4ccccc4c3)C2=O)CC1 (stereo not given) | 0 | 59 | - | - | - | - | 0
CCOc1ccc(NC(=O)Cn2nnc(-c3ccc(C(N)=O)cc3)n2)cc1S(=O)(=O)N1CCCC1 | 0 | 0 | - | - | - | - | -
Cc1nc2ccccc2n1-c1nc(-c2ccco2)cc(C(F)(F)F)n1 | 0 | 83.1 | 0 | 0 | 0 | 0 | 0
CCOC(=O)COc1cccc2c(=O)n(CC(=O)NCc3ccccc3)ccc12 | 0 | 63 | 0 | 0 | 0 | 0 | 0
CCOc1ccc2noc3c2c1C(=O)c1ccccc1-3 | 0 | 0 | 0 | 0 | 0 | 0 | -
Cc1c(C(=O)NCC2CCCO2)oc2ccc(Br)cc12 (stereo not given) | 0 | 0 | 0 | 0 | - | 0 | -
CCOC(=O)c1c(C)[nH]c(C(=O)Nc2ccc3c(c2)OCO3)c1C | 0 | 0 | 0 | 0 | 0 | 0 | 0
CCCCCOc1ccc(C(O)C(CN2CCOCC2)c2ccccc2)cc1 (stereo not given) | 0 | 0 | 0 | 0 | 0 | 0 | -
COc1cccc(NC(=O)CN(C)CC(=O)Nc2ccc(C)c([N+](=O)[O-])c2)c1 | 0 | 0 | 0 | 0 | 0 | 0 | -
O=C1c2ccccc2C(=O)N1Cc1ccccn1 | 0 | 0 | 0 | 0 | 0 | 0 | -
O=C(O)c1ccc(N/N=C/c2ccncc2)cc1 | 0 | 0 | 0 | 0 | 0 | 0 | -
O=C(Nc1ccc2c(c1)CCC2)c1ccccc1Br | 0 | 0 | 0 | 53.8 | 0 | 0 | 0
COc1cccc(C(=O)Nc2ccc(N3CCN(C(=O)c4cccs4)CC3)cc2)c1 | 0 | 52 | 0 | 0 | 0 | 0 | 0
COc1ccc(C(=O)O/N=C(\N)c2cccc(C)c2)cc1OC | 0 | 0 | 0 | 0 | 0 | 0 | -
Cn1cc(CN2CCC(C(=O)Nc3cccc(-c4cccc(F)c4)c3)CC2)cn1 | 0 | 0 | 0 | 0 | 0 | 0 | -
